Reference: ChEMBL document CHEMBL5058577, “EUbOPEN Chemogenomics Library 2 (Multiplex)” (2022)

System: U2OS
Assay: Multiplex assay against U2OS
Assay type: toxicity, cell-based
Details: human
Procedure, shortened: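 On a CQ1 microscope at 37°C and 5% CO2, live cells were imaged after compound addition. They had been stained at seeding with Hoechst33342, BioTracker Green Microtubule Cytoskeleton Dye, MitoTracker Red and Annexin V Alexa Fluor 680. CellPathfinder machine-learning gating assigned cells to Hoechst high-intensity objects or normal cells, normal cells to healthy, pyknosed or fragmented nuclei, and pyknosed cells to mitotic or apoptotic. Tubulin, mitochondrial-mass and membrane-permeability phenotypes are per cents of healthy-nucleus cells.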

[1] = 12 h, 1 µM, compound concentration 1 uM, replicate 1
[2] = 12 h, 1 µM, compound concentration 1 uM, replicate 2
[3] = 12 h, 10 µM, compound concentration 10 uM, replicate 1
[4] = 12 h, 10 µM, compound concentration 10 uM, replicate 2
[5] = 24 h, 1 µM, compound concentration 1 uM, replicate 1
[6] = 24 h, 1 µM, compound concentration 1 uM, replicate 2
[7] = 24 h, 10 µM, compound concentration 10 uM, replicate 1
[8] = 24 h, 10 µM, compound concentration 10 uM, replicate 2
[9] = 48 h, 1 µM, compound concentration 1 uM, replicate 1
[10] = 48 h, 1 µM, compound concentration 1 uM, replicate 2
[11] = 48 h, 10 µM, compound concentration 10 uM, replicate 1
[12] = 48 h, 10 µM, compound concentration 10 uM, replicate 2

For Nc1nc(-c2ccco2)c2cnn(Cc3ccccc3F)c2n1, the “Population Apoptotic (%)” value [1] was 82%, the “Population Fragmented Nuclei (%)” value [1] was 23% and the “Population Healthy Nuclei (%)” value [1] was 68%. For the same compound, the “Population Hoechst High Intensity Objects (%)” value [1] was 1%, the “Population Membrane Permeable-Phenotype (%)” value [1] was 4% and the “Population Mitochondria Different-Phenotype (%)” value [1] was 2%. The “Population Mitotic Cells (%)” value [1] was 17%, the “Population Normal (%)” value [1] was 98% and the “Population Pyknosed Nuclei (%)” value [1] was 8%. For the same compound, the “Population Tubulin-Different-Phenotype (%)” value [1] was 3%, the “Total Cell Count” value [1] was 280 and the “Population Apoptotic (%)” value [2] was 92%. For the same compound, the “Population Healthy Nuclei (%)” value [2] was 64%, the “Population Hoechst High Intensity Objects (%)” value [2] was 0% and the “Population Membrane Permeable-Phenotype (%)” value [2] was 12%. For the same compound, the “Population Mitochondria Different-Phenotype (%)” value [2] was 5%, the “Population Mitotic Cells (%)” value [2] was 7% and the “Population Normal (%)” value [2] was 99%. The “Population Pyknosed Nuclei (%)” value [2] was 12%, the “Population Tubulin-Different-Phenotype (%)” value [2] was 8% and the “Total Cell Count” value [2] was 109. For the same compound, the “Population Apoptotic (%)” value [3] was 87%, the “Population Fragmented Nuclei (%)” value [3] was 41% and the “Population Healthy Nuclei (%)” value [3] was 45%. For the same compound, the “Population Hoechst High Intensity Objects (%)” value [3] was 5%, the “Population Membrane Permeable-Phenotype (%)” value [3] was 10% and the “Population Mitochondria Different-Phenotype (%)” value [3] was 4%. For the same compound, the “Population Mitotic Cells (%)” value [3] was 12%, the “Population Normal (%)” value [3] was 94% and the “Population Pyknosed Nuclei (%)” value [3] was 12%. The “Population Tubulin-Different-Phenotype (%)” value [3] was 7%, the “Total Cell Count” value [3] was 197 and the “Population Apoptotic (%)” value [4] was 77%. For the same compound, the “Population Fragmented Nuclei (%)” value [4] was 20%, the “Population Healthy Nuclei (%)” value [4] was 72% and the “Population Hoechst High Intensity Objects (%)” value [4] was 0%. For the same compound, the “Population Membrane Permeable-Phenotype (%)” value [4] was 5%, the “Population Mitochondria Different-Phenotype (%)” value [4] was 5% and the “Population Mitotic Cells (%)” value [4] was 22%. The “Population Normal (%)” value [4] was 99%, the “Population Pyknosed Nuclei (%)” value [4] was 7% and the “Population Tubulin-Different-Phenotype (%)” value [4] was 1%. For the same compound, the “Total Cell Count” value [4] was 125, the “Population Apoptotic (%)” value [5] was 96% and the “Population Fragmented Nuclei (%)” value [5] was 19%. The “Population Healthy Nuclei (%)” value [5] was 70%, the “Population Hoechst High Intensity Objects (%)” value [5] was 1% and the “Population Membrane Permeable-Phenotype (%)” value [5] was 4%. The “Population Mitochondria Different-Phenotype (%)” value [5] was 1%, the “Population Mitotic Cells (%)” value [5] was 3% and the “Population Normal (%)” value [5] was 98%. The “Population Pyknosed Nuclei (%)” value [5] was 9%, the “Population Tubulin-Different-Phenotype (%)” value [5] was 2% and the “Total Cell Count” value [5] was 332. The “Population Apoptotic (%)” value [6] was 84%, the “Population Fragmented Nuclei (%)” value [6] was 18% and the “Population Healthy Nuclei (%)” value [6] was 71%. For the same compound, the “Population Hoechst High Intensity Objects (%)” value [6] was 4%, the “Population Membrane Permeable-Phenotype (%)” value [6] was 10% and the “Population Mitochondria Different-Phenotype (%)” value [6] was 3%. The “Population Mitotic Cells (%)” value [6] was 15%, the “Population Normal (%)” value [6] was 95% and the “Population Pyknosed Nuclei (%)” value [6] was 10%. For the same compound, the “Population Tubulin-Different-Phenotype (%)” value [6] was 8%, the “Total Cell Count” value [6] was 127 and the “Population Apoptotic (%)” value [7] was 82%. For the same compound, the “Population Fragmented Nuclei (%)” value [7] was 38%, the “Population Healthy Nuclei (%)” value [7] was 53% and the “Population Hoechst High Intensity Objects (%)” value [7] was 5%. For the same compound, the “Population Membrane Permeable-Phenotype (%)” value [7] was 7%, the “Population Mitochondria Different-Phenotype (%)” value [7] was 3% and the “Population Mitotic Cells (%)” value [7] was 17%. For the same compound, the “Population Normal (%)” value [7] was 94%, the “Population Pyknosed Nuclei (%)” value [7] was 7% and the “Population Tubulin-Different-Phenotype (%)” value [7] was 5%. The “Total Cell Count” value [7] was 230, the “Population Apoptotic (%)” value [8] was 90% and the “Population Fragmented Nuclei (%)” value [8] was 19%. For the same compound, the “Population Healthy Nuclei (%)” value [8] was 73%, the “Population Hoechst High Intensity Objects (%)” value [8] was 1% and the “Population Membrane Permeable-Phenotype (%)” value [8] was 5%. The “Population Mitochondria Different-Phenotype (%)” value [8] was 0%, the “Population Mitotic Cells (%)” value [8] was 9% and the “Population Normal (%)” value [8] was 98%. The “Population Tubulin-Different-Phenotype (%)” value [8] was 4%, the “Total Cell Count” value [8] was 157 and the “Population Apoptotic (%)” value [9] was 94%. The “Population Fragmented Nuclei (%)” value [9] was 17%, the “Population Healthy Nuclei (%)” value [9] was 74% and the “Population Hoechst High Intensity Objects (%)” value [9] was 1%. For the same compound, the “Population Membrane Permeable-Phenotype (%)” value [9] was 2%, the “Population Mitochondria Different-Phenotype (%)” value [9] was 2% and the “Population Mitotic Cells (%)” value [9] was 5%. For the same compound, the “Population Normal (%)” value [9] was 98%, the “Population Pyknosed Nuclei (%)” value [9] was 7% and the “Population Tubulin-Different-Phenotype (%)” value [9] was 2%. The “Total Cell Count” value [9] was 462, the “Population Apoptotic (%)” value [10] was 95% and the “Population Fragmented Nuclei (%)” value [10] was 16%. For the same compound, the “Population Healthy Nuclei (%)” value [10] was 67%, the “Population Hoechst High Intensity Objects (%)” value [10] was 6% and the “Population Membrane Permeable-Phenotype (%)” value [10] was 5%. For the same compound, the “Population Mitochondria Different-Phenotype (%)” value [10] was 5%, the “Population Mitotic Cells (%)” value [10] was 4% and the “Population Normal (%)” value [10] was 93%. The “Population Pyknosed Nuclei (%)” value [10] was 15%, the “Population Tubulin-Different-Phenotype (%)” value [10] was 1% and the “Total Cell Count” value [10] was 141. The “Population Apoptotic (%)” value [11] was 95%, the “Population Fragmented Nuclei (%)” value [11] was 37% and the “Population Healthy Nuclei (%)” value [11] was 51%. The “Population Hoechst High Intensity Objects (%)” value [11] was 11%, the “Population Membrane Permeable-Phenotype (%)” value [11] was 17% and the “Population Mitochondria Different-Phenotype (%)” value [11] was 6%. The “Population Mitotic Cells (%)” value [11] was 4%, the “Population Normal (%)” value [11] was 88% and the “Population Pyknosed Nuclei (%)” value [11] was 10%. For the same compound, the “Population Tubulin-Different-Phenotype (%)” value [11] was 11%, the “Total Cell Count” value [11] was 252 and the “Population Apoptotic (%)” value [12] was 86%. For the same compound, the “Population Fragmented Nuclei (%)” value [12] was 23%, the “Population Healthy Nuclei (%)” value [12] was 69% and the “Population Hoechst High Intensity Objects (%)” value [12] was 2%. For the same compound, the “Population Membrane Permeable-Phenotype (%)” value [12] was 12%, the “Population Mitotic Cells (%)” value [12] was 13% and the “Population Normal (%)” value [12] was 97%. The “Population Pyknosed Nuclei (%)” value [12] was 7%, the “Population Tubulin-Different-Phenotype (%)” value [12] was 6% and the “Total Cell Count” value [12] was 196.
